Converted amounts (≈) assume the structure as drawn. The source made the active and inactive calls. The calls are words filed in the database; no cut-off is given here.
Experiments:
Staphylococcus aureus [1] = test: Antibacterial activity against Staphylococcus aureus ATCC 6538 after 48 hrs by microdilution assay; format: functional; conditions: ATCC 6538, 48 h
Nakaseomyces glabratus = test: Antifungal activity against Candida glabrata 20/I clinical isolate up to 1 mM after 24 to 48 hrs by microdilution assay; format: functional, organism-based
How it was run: (§1)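 Fungal microdilution following modified CLSI M27-A3/M38-A2, in RPMI 1640 with L-glutamine and 0.165 M MOPS at pH 7.0, with DMSO no more than 2% final. Compounds were 2-fold serially diluted from 2000 to 0.488 µmol/l. The inoculum was 5×10^3 cfu/ml. Incubation was at 35 °C, read visually at 24/48 h (T. mentagrophytes at 72/120 h). MIC was IC80 for yeasts and IC50 for filamentous fungi, determined twice in duplicate.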

[2] = tested on: Staphylococcus epidermidis; test: Antibacterial activity against Staphylococcus epidermidis HK6966/08 clinical isolate after 24 hrs by microdilution assay; format: functional; conditions: HK6966/08, 24 h
BJ = test: Cytotoxicity against human BJ cells assessed as reduction in cell viability after 48 hrs by ATPlite-based luminescent assay
How it was run: (§2)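 Cells were grown […] with 10% FBS, glutamax, NEAA and pen/strep at 37 °C, 5% CO2. Media were DMEM for RPE-1, HepG2 and BJ (BJ plus 10 ng/ml bFGF), F-12K for PC3, and IMDM for K562/HL-60. Cells were seeded at 500 per well and dosed from DMSO at 12 concentrations, 40 µM to 1 nM, in triplicate. After 48 h, intracellular ATP was read by luminescence. ED50 was obtained by variable-slope nonlinear regression.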

Pichia kudriavzevii [3] = test: Antifungal activity against Candida krusei E28 clinical isolate up to 1 mM after 24 to 48 hrs by microdilution assay; format: functional, organism-based; how it was run: as §1
Escherichia coli [4] = test: Antibacterial activity against Escherichia coli ATCC 8739 after 48 hrs by microdilution assay; format: functional; conditions: ATCC 8739, 48 h
How it was run: (§3)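 Broth microdilution in Mueller-Hinton medium buffered to pH 7.4 (±0.2), with DMSO as diluent at no more than 2% final. Compounds were tested as 2-fold serial dilutions from 2000 to 0.488 µmol/l. The inoculum was 0.5 McFarland (1.5×10^8 cfu/ml). Plates were held at 37 °C and read visually at 24 and 48 h. MIC was taken as 95% growth inhibition versus control, determined twice in duplicate.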

MCF7 = test: Cytotoxicity against human MCF7 cells assessed as reduction in cell viability after 48 hrs by ATPlite-based luminescent assay; conditions: MCF7, 48 h
Clavispora lusitaniae = test: Antifungal activity against Candida lusitaniae 2446/I clinical isolate up to 1 mM after 24 to 48 hrs by microdilution assay; format: functional, organism-based; how it was run: as §1
Pseudomonas aeruginosa [5] = test: Antibacterial activity against Pseudomonas aeruginosa ATCC 9027 after 48 hrs by microdilution assay; format: functional; conditions: ATCC 9027, 48 h; how it was run: as §3
HepG2 [6] = test: Induction of apoptosis in human HepG2 cells assessed as caspase 3/7 activity after 24 hrs by caspase-glo luminescent assay; format: cell-based; conditions: HepG2, 24 h
How it was run: (§4)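 Cells were seeded at 500 per well in their growth media and exposed to 12 concentrations from 40 µM to 1 nM, delivered from DMSO, in triplicate. After 24 h, caspase-3/7 activity was read by Caspase-Glo luminescence. Data were normalized and ED50 was fitted by variable-slope nonlinear regression.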

HepG2 [7] = test: Cytotoxicity against human HepG2 cells assessed as reduction in cell viability after 48 hrs by ATPlite-based luminescent assay; conditions: HepG2, 48 h; how it was run: as §2
Enterococcus sp. [8] = test: Antibacterial activity against Enterococcus sp. HK14365/08 clinical isolate after 24 hrs by microdilution assay; format: functional; conditions: HK14365/08, 24 h
Pichia kudriavzevii [9] = test: Antifungal activity against Candida krusei ATCC 6258 up to 1 mM after 24 to 48 hrs by microdilution assay; format: functional, organism-based; how it was run: as §1
PC-3 [10] = test: Cytotoxicity against human PC3 cells assessed as reduction in cell viability after 48 hrs by ATPlite-based luminescent assay; conditions: PC-3, 48 h; how it was run: as §2
[11] = tested on: Trichophyton mentagrophytes; test: Antifungal activity against Trichophyton mentagrophytes 445 up to 1 mM after 72 to 120 hrs by microdilution assay; format: functional, organism-based; how it was run: as §1
Candida albicans [12] = test: Antifungal activity against Candida albicans ATCC 90028 up to 1 mM after 24 to 48 hrs by microdilution assay; format: functional, organism-based; how it was run: as §1
Aspergillus fumigatus = test: Antifungal activity against Aspergillus fumigatus 231 up to 1 mM after 24 to 48 hrs by microdilution assay; format: functional, organism-based; how it was run: as §1
Staphylococcus aureus [13] = test: Antibacterial activity against methicillin-resistant Staphylococcus aureus HK5996/08 clinical isolate after 24 hrs by microdilution assay; format: functional; conditions: HK5996/08, 24 h
TERT-RPE1 [14] = test: Induction of apoptosis in human RPE1 cells assessed as caspase 3/7 activity after 24 hrs by caspase-glo luminescent assay; format: cell-based; conditions: RPE-1, 24 h; how it was run: as §4
Enterococcus sp. [15] = test: Antibacterial activity against Enterococcus sp. HK14365/08 clinical isolate after 48 hrs by microdilution assay; format: functional; conditions: HK14365/08, 48 h
Trichosporon asahii = test: Antifungal activity against Trichosporon asahii 1188 clinical isolate up to 1 mM after 24 to 48 hrs by microdilution assay; format: functional, organism-based; how it was run: as §1
Candida tropicalis = test: Antifungal activity against Candida tropicalis 156 clinical isolate up to 1 mM after 24 to 48 hrs by microdilution assay; format: functional, organism-based; how it was run: as §1
[16] = tested on: Staphylococcus epidermidis; test: Antibacterial activity against Staphylococcus epidermidis HK6966/08 clinical isolate after 48 hrs by microdilution assay; format: functional; conditions: HK6966/08, 48 h
K562 [17] = test: Induction of apoptosis in human K562 cells assessed as caspase 3/7 activity after 24 hrs by caspase-glo luminescent assay; format: cell-based; conditions: K562, 24 h; how it was run: as §4
Pseudomonas aeruginosa [18] = test: Antibacterial activity against Pseudomonas aeruginosa ATCC 9027 after 24 hrs by microdilution assay; format: functional; conditions: ATCC 9027, 24 h; how it was run: as §3
TERT-RPE1 [19] = test: Cytotoxicity against human RPE1 cells assessed as reduction in cell viability after 48 hrs by ATPlite-based luminescent assay; conditions: RPE-1, 48 h; how it was run: as §2
Klebsiella pneumoniae [20] = test: Antibacterial activity against Klebsiella pneumoniae HK11750/08 clinical isolate after 24 hrs by microdilution assay; format: functional; conditions: HK11750/08, 24 h
Staphylococcus aureus [21] = test: Antibacterial activity against Staphylococcus aureus ATCC 6538 after 24 hrs by microdilution assay; format: functional; conditions: ATCC 6538, 24 h
PC-3 [22] = test: Induction of apoptosis in human PC3 cells assessed as caspase 3/7 activity after 24 hrs by caspase-glo luminescent assay; format: cell-based; conditions: PC-3, 24 h; how it was run: as §4
Klebsiella pneumoniae [23] = test: Antibacterial activity against Klebsiella pneumoniae HK14368/08 clinical isolate after 24 hrs by microdilution assay; format: functional; conditions: HK14368/08, 24 h
Candida albicans [24] = test: Antifungal activity against Candida albicans ATCC 44859 up to 1 mM after 24 to 48 hrs by microdilution assay; format: functional, organism-based; how it was run: as §1
HL-60 [25] = test: Induction of apoptosis in human HL60 cells assessed as caspase 3/7 activity after 24 hrs by caspase-glo luminescent assay; format: cell-based; conditions: HL-60, 24 h; how it was run: as §4
Lichtheimia corymbifera = test: Antifungal activity against Absidia corymbifera 272 up to 1 mM after 24 to 48 hrs by microdilution assay; format: functional, organism-based; how it was run: as §1
Staphylococcus aureus [26] = test: Antibacterial activity against methicillin-resistant Staphylococcus aureus HK5996/08 clinical isolate after 48 hrs by microdilution assay; format: functional; conditions: HK5996/08, 48 h
HL-60 [27] = test: Cytotoxicity against human HL60 cells assessed as reduction in cell viability after 48 hrs by ATPlite-based luminescent assay; conditions: HL-60, 48 h; how it was run: as §2
Escherichia coli [28] = test: Antibacterial activity against Escherichia coli ATCC 8739 after 24 hrs by microdilution assay; format: functional; conditions: ATCC 8739, 24 h; how it was run: as §3
Klebsiella pneumoniae [29] = test: Antibacterial activity against Klebsiella pneumoniae HK11750/08 clinical isolate after 48 hrs by microdilution assay; format: functional; conditions: HK11750/08, 48 h
Candida parapsilosis = test: Antifungal activity against Candida parapsilosis ATCC 22019 up to 1 mM after 24 to 48 hrs by microdilution assay; format: functional, organism-based; how it was run: as §1
K562 [30] = test: Cytotoxicity against human K562 cells assessed as reduction in cell viability after 48 hrs by ATPlite-based luminescent assay; conditions: K562, 48 h; how it was run: as §2
Klebsiella pneumoniae [31] = test: Antibacterial activity against Klebsiella pneumoniae HK14368/08 clinical isolate after 48 hrs by microdilution assay; format: functional; conditions: HK14368/08, 48 h

Structure (SMILES) | MIC95 (Staphylococcus aureus [1]) [µM] | Activity (Nakaseomyces glabratus) | MIC95 [2] [µM] | IC50 (BJ) [µM] | Activity (Pichia kudriavzevii [3]) | MIC95 (Escherichia coli [4]) [µM] | IC50 (MCF7) [µM] | Activity (Clavispora lusitaniae) | MIC95 (Pseudomonas aeruginosa [5]) [µM] | IC50 (HepG2 [6]) [µM] | IC50 (HepG2 [7]) [µM] | MIC95 (Enterococcus sp. [8]) [µM] | Activity (Pichia kudriavzevii [9]) | IC50 (PC-3 [10]) [µM] | Activity [11] | Activity (Candida albicans [12]) | Activity (Aspergillus fumigatus) | MIC95 (Staphylococcus aureus [13]) [µM] | IC50 (TERT-RPE1 [14]) [µM] | MIC95 (Enterococcus sp. [15]) [µM] | further results
COc1ccc(C2=C(c3cccc(Cl)c3Cl)C(=O)OC2(CO)CO)cc1 | 15.6 (≈ 6.17 µg/mL) | inactive | 250 (≈ 98.8 µg/mL) | > 40 | inactive | > 500 | > 40 | inactive | > 500 | > 40 | > 40 | 500 (≈ 198 µg/mL) | inactive | > 40 | inactive | inactive | inactive | 62.5 (≈ 24.7 µg/mL) | > 40 | > 500 | Activity (Trichosporon asahii): inactive; Activity (Candida tropicalis): inactive; MIC95 [16]: 250 µM (≈ 98.8 µg/mL); IC50 (K562 [17]): > 40 µM; MIC95 (Pseudomonas aeruginosa [18]): > 500 µM; IC50 (TERT-RPE1 [19]): > 40 µM; MIC95 (Klebsiella pneumoniae [20]): > 500 µM; MIC95 (Staphylococcus aureus [21]): 7.81 µM (≈ 3.09 µg/mL); IC50 (PC-3 [22]): > 40 µM; MIC95 (Klebsiella pneumoniae [23]): > 500 µM; Activity (Candida albicans [24]): inactive; IC50 (HL-60 [25]): > 40 µM; Activity (Lichtheimia corymbifera): inactive; MIC95 (Staphylococcus aureus [26]): 125 µM (≈ 49.4 µg/mL); IC50 (HL-60 [27]): > 40 µM; MIC95 (Escherichia coli [28]): > 500 µM; MIC95 (Klebsiella pneumoniae [29]): > 500 µM; Activity (Candida parapsilosis): inactive; IC50 (K562 [30]): > 40 µM; MIC95 (Klebsiella pneumoniae [31]): > 500 µM
O=C1OCC(c2ccccc2)=C1c1ccc(Br)cc1 | 15.6 (≈ 4.92 µg/mL) | inactive | 31.2 (≈ 9.85 µg/mL) | > 40 | inactive | > 1000 | > 40 | inactive | > 1000 | > 40 | > 40 | > 1000 | inactive | > 40 | inactive | inactive | inactive | 31.2 (≈ 9.85 µg/mL) | > 40 | > 1000 | Activity (Trichosporon asahii): inactive; Activity (Candida tropicalis): inactive; MIC95 [16]: 62.5 µM (≈ 19.7 µg/mL); IC50 (K562 [17]): > 40 µM; MIC95 (Pseudomonas aeruginosa [18]): > 1000 µM; IC50 (TERT-RPE1 [19]): > 40 µM; MIC95 (Klebsiella pneumoniae [20]): > 1000 µM; MIC95 (Staphylococcus aureus [21]): 3.9 µM (≈ 1.23 µg/mL); IC50 (PC-3 [22]): > 40 µM; MIC95 (Klebsiella pneumoniae [23]): > 1000 µM; Activity (Candida albicans [24]): inactive; IC50 (HL-60 [25]): > 40 µM; Activity (Lichtheimia corymbifera): inactive; MIC95 (Staphylococcus aureus [26]): 62.5 µM (≈ 19.7 µg/mL); IC50 (HL-60 [27]): > 40 µM; MIC95 (Escherichia coli [28]): > 1000 µM; MIC95 (Klebsiella pneumoniae [29]): > 1000 µM; Activity (Candida parapsilosis): inactive; IC50 (K562 [30]): > 40 µM; MIC95 (Klebsiella pneumoniae [31]): > 1000 µM
